The values below come from ChEMBL document CHEMBL4024760, “Specific Inhibition of Bacterial β-Glucuronidase by Pyrazolo[4,3-c]quinoline Derivatives via a pH-Dependent Manner To Suppress Chemotherapy-Induced Intestinal Toxicity” (J Med Chem, 2017).

SMILES strings stand for the structures. Activity calls are given as the source filed them. The calls are words filed in the database; no cut-off is given here.

For series [1], the system named is Escherichia coli. The experiment in a line: Inhibition of N-terminal His-tagged Escherichia coli beta-glucuronidase expressed in Escherichia coli BL21 (DE3) assessed as residual activity using pNPG as substrate at 10 uM preincubated for 30 mins followed by substrate addition measured after 1 hr relative to control. The gist of the method:
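Purified E. coli βG (20 ng) preincubated with 10 μM compound for 30 min at 37 °C in PBS pH 7.5 with 10% DMSO and 0.05% BSA. pNPG (20 mM stock) then added for 1 h, quenched with 2 N NaOH, and read at OD405. Result given as % activity versus a 10% DMSO control; n = 3.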

The next series deals with T1, beta-glucuronidase (Homo sapiens, UniProt P08236).
T1 sequence (P08236 whole entry): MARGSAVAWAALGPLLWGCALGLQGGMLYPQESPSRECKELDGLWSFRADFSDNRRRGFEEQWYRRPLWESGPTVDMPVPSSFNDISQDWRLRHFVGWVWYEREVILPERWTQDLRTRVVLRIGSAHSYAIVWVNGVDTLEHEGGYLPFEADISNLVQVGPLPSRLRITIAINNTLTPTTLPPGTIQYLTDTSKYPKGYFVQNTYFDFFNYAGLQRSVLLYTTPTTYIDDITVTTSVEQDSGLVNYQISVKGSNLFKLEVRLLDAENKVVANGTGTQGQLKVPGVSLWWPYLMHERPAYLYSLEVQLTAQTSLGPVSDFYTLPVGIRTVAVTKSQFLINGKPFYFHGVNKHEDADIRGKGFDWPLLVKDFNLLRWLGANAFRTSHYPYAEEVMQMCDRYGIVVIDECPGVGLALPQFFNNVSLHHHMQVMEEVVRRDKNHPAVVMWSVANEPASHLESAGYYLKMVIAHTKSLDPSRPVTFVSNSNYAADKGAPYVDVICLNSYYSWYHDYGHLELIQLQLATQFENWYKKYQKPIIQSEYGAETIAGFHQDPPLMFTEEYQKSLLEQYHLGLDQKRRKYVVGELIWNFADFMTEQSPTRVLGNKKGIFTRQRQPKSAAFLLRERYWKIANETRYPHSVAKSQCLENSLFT
The experiment in a line: Inhibition of N-terminal His-tagged human beta-glucuronidase expressed in Escherichia coli BL21 (DE3) assessed as residual activity using pNPG as substrate at 10 uM preincubated for 30 mins followed by substrate addition measured after 1 hr relative to control. The note with it: probe pNPG, read-out: Activity.

A short description of series [2]: Inhibition of N-terminal His-tagged Escherichia coli beta-glucuronidase expressed in Escherichia coli BL21 (DE3) using pNPG as substrate preincubated for 30 mins followed by substrate addition measured after 1 hr. The gist of the method:
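Purified E. coli βG (20 ng) preincubated 30 min at 37 °C with compound (0.64–10 000 nM) in PBS pH 7.5 containing 10% DMSO and 0.05% BSA. pNPG (20 mM stock) then added for 1 h, quenched with 2 N NaOH, and pNP read at 405 nm. IC50 derived from a four-parameter curve fit; SD of n = 3.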

The subject of series [3] is Escherichia coli BL21(DE3). The series can be described thus: Inhibition of beta-glucuronidase in Escherichia coli BL21 (DE3) using pNPG as substrate at 50 uM preincubated for 30 mins followed by substrate addition measured after 1 hr relative to control. The gist of the method:
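BL21(DE3) E. coli grown overnight and diluted to OD600 0.1 in LB. Cells treated with compound (50, 10 or 2 μM) for 30 min at 37 °C, then pNPG (40 mM stock) added for 1 h. Cells pelleted at 6000g; supernatant quenched with NaOH and read at OD405. Activity given as % of a 1% DMSO control.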

The subject of series [4] is Escherichia coli. The experiment in a line: Toxicity against Escherichia coli BL21(DE3) assessed as effect on cell growth at 100 uM after 6 hrs. The method in brief: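 BL21(DE3) E. coli (diluted to OD600 0.1 in LB after overnight growth) incubated with compound at a final 100 μM, shaking at 37 °C for 6 h. Growth measured by OD600; viability given as % of the untreated control.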

The test system of series [5] is Escherichia coli. The series can be described thus: Inhibition of intestinal Escherichia coli beta-glucuronidase in Balb/cJ mouse using FDGIcU as substrate at 3 mg/kg, po for 5 days measured on day 5 post last dose 120 mins after probe administration. The class given is organism-based. The gist of the method:
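BALB/cJ mice were gavaged with inhibitor at 3 mg/kg/day or DDW (200 μL) for 5 days. FDGlcU probe (500 μg/100 μL) given orally 30 min after the fifth dose. Intestinal fluorescein imaged in vivo 120 min after the probe (ex 490/em 525 nm) and quantified as average radiance; n = 6; two-tailed t test.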

The test system of series [6] is Escherichia coli. The series can be described thus: Inhibition of Escherichia coli beta-glucuronidase in Balb/cJ mouse feces using pNPG as substrate at 3 mg/kg, po for 5 days measured on day 5 post last dose after 1 hr. It counts as organism-based. The method in brief:
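Mice gavaged with inhibitor at 3 mg/kg/day or DDW for 5 days. Fresh feces homogenized 1:9 w/v in assay buffer, mixed with assay buffer and 20 mM pNPG (stock), incubated 37 °C for 1 h, centrifuged, quenched with 2 N NaOH, and pNP read at OD405; n = 6; two-tailed t test.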

Series [7] relates to Mus musculus. The series can be described thus: Protection against CPT-11 induced intestinal toxicity in Balb/cJ mouse assessed as reduction in intestinal tissue damage at 3 mg/kg/day, po starting from 2 days before 50 mg/kg/day, ip CPT-11 administration for 10 consecutive days by hematoxylin and eosin staining based method. The class given is functional, organism-based. The gist of the method: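 Inhibitor given orally to BALB/cJ mice at 3 mg/kg/day in DDW (200 μL/day for controls), starting 2 days before CPT-11. CPT-11 50 mg/kg or saline given ip for 10 consecutive days. Jejunum, ileum and colon sections then H&E-stained and examined for villus and crypt destruction; 3–5 mice per group.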

Series [8] concerns Mus musculus. The series can be described thus: Protection against CPT-11 induced intestinal toxicity in Balb/cJ mouse transplanted with mouse CT26 cells assessed as reduction in diarrhea level at 3 mg/kg/day administered via oral gavage for 18 days starting from 2 days before 50 mg/kg/day, ip CPT-11 dosing from day 2 measured every other day up to 18 days. The class given is functional. Also noted: scale not given: the % may be the effect or the level left. The gist of the method: (§1)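 CT26 tumour-bearing BALB/c mice (cells inoculated day −8). Inhibitor given orally at 3 mg/kg/day in DDW (dosing solution 0.3 mg/mL) from day −2 onward. Daily ip CPT-11 50 mg/kg or saline from day 0. Tumour growth, body weight and diarrhea score (0 solid to 3 watery with severe perianal staining) recorded every other day; severity distribution on day 18. n = 6 mice/group; two-way ANOVA.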

Another series has as its system CT26. The series can be described thus: Effect on CPT-11 induced antitumor activity against mouse CT26 cells transplanted in Balb/cJ mouse assessed as reduction in tumor volume at 3 mg/kg/day administered via oral gavage for 18 days starting from 2 days before 50 mg/kg/day, ip CPT-11 dosing from day 2 measured every other day up to 18 days. It counts as functional, organism-based. The gist of the method:
as §1

Series [9] relates to Mus musculus. The experiment in a line: Effect on systemic metabolism of CPT-11 in mouse CT26 cells transplanted Balb/cJ mouse assessed as effect on CPT-11-induced weight loss at 3 mg/kg/day administered via oral gavage for 18 days starting from 2 days before 50 mg/kg/day, ip CPT-11 dosing from day 2 measured every other day up to 18 days. The class given is functional, organism-based. The gist of the method:
as §1

The test system of series [10] is Escherichia coli. The experiment in a line: Inhibition of N-terminal His-tagged Escherichia coli beta-glucuronidase expressed in Escherichia coli BL21 (DE3) using pNPG as substrate at 10 uM at pH 6.5. The gist of the method:
(§2)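 Purified E. coli βG assay at 10 μM compound, with PBS replaced by Na2HPO4 (0.2 M)/citric acid (0.1 M) buffer mixtures at each pH. Enzyme preincubated with compound 30 min at 37 °C, then pNPG added for 1 h; NaOH-quenched pNP read at 405 nm. Activity given relative to a 10% DMSO control at the same pH; n = 3.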

Series [11] relates to Escherichia coli. The series can be described thus: Inhibition of N-terminal His-tagged Escherichia coli beta-glucuronidase expressed in Escherichia coli BL21 (DE3) using pNPG as substrate at 10 uM at pH 6.0. The gist of the method: as §2
Series [12] relates to Escherichia coli. The series can be described thus: Inhibition of N-terminal His-tagged Escherichia coli beta-glucuronidase expressed in Escherichia coli BL21 (DE3) using pNPG as substrate at 10 uM at pH 5.5. The method in brief:
as §2

The subject of series [13] is Escherichia coli. The series can be described thus: Inhibition of N-terminal His-tagged Escherichia coli beta-glucuronidase expressed in Escherichia coli BL21 (DE3) using pNPG as substrate at 10 uM at pH 7.5. The method in brief: as §2

In the case of `Cc1ccc(Nc2nc3cc(F)ccc3c3[nH]nc(N)c23)cc1`, the results for the Activity in the series with Escherichia coli [1] and with Escherichia coli [4] were 6.84% and “Toxic”, respectively. The activity at 1 h, 10 µM at beta-glucuronidase was found to be 91.5%. It took 0.0381 µM to reach half-maximal inhibition in [2] (IC50). The inhibition (usually the share of the control response that was lost under treatment) in series [3] was greater than 80%.

Consider `Nc1n[nH]c2c1c(Nc1ccc(Cl)cc1)nc1ccc(Br)cc12`, for which the Activity was 16.4% with Escherichia coli [1] and “Toxic” in the series on Escherichia coli [4]. For the same compound, the activity at 1 h, 10 µM at beta-glucuronidase is 107%. Moreover, in [2], the concentration for half-maximal inhibition (IC50) (in general, the concentration that gives 50% inhibition) was found to be 0.018 µM. The same compound gave an inhibition in series [3] greater than 80%.

Consider `Nc1n[nH]c2c1c(Nc1ccc(Cl)cc1)nc1ccc(Cl)cc12`, for which the Activity in the series on Escherichia coli [1] was 6.35%; in the series on Escherichia coli [4], “Toxic”. Besides, the activity at 1 h, 10 µM at beta-glucuronidase worked out at 88.2%. In series [2], the 50% inhibitory concentration (IC50) was 0.0556 µM. Besides, in [3], the inhibition was greater than 80%.

As for `Nc1n[nH]c2c1c(Nc1ccc(F)cc1)nc1ccccc12`, the Activity is 5.59% in the series with Escherichia coli [1], “Non-Toxic” in the series with Escherichia coli [4] and 50% in the series with Mus musculus [8]. Moreover, the activity at 1 h, 10 µM at beta-glucuronidase amounted to 101%. Besides, the midpoint of inhibition in [2], the IC50, lay at 0.137 µM. For the same compound, the inhibition in [3] is greater than 80%; in the series with Escherichia coli [5], 75%; in the series on Escherichia coli [10] it was 90%; in the series with Escherichia coli [11], 80%; in the series on Escherichia coli [12], 50%; in the series with Escherichia coli [13], 90%. Also, the inhibition entry in the series with Escherichia coli [6] is “Active”. In addition, the Activity entry in the series with Mus musculus [7] is “Active”. Besides, the Activity entry in the series with CT26 and in the series on Mus musculus [9] was “inactive” each time.

Regarding `Cc1ccc(Nc2nc3ccccc3c3[nH]nc(N)c23)cc1`, the Activity was 4.78% in the series on Escherichia coli [1] and “Non-Toxic” in the series on Escherichia coli [4]. For the same compound, the activity at 1 h, 10 µM on beta-glucuronidase worked out at 100%. In [2], this compound returned a concentration for half-maximal inhibition (IC50) of 0.0373 µM. Besides, the inhibition is greater than 80% in [3] and 40% with Escherichia coli [5]. Moreover, in the series on Escherichia coli [6], the inhibition entry is “Active”.

In the case of `Cc1ccc(Nc2nc3ccc(Br)cc3c3[nH]nc(N)c23)cc1`, the Activity with Escherichia coli [1] was 12.1%; in the series on Escherichia coli [4] it was “Toxic”. In addition, the activity at 1 h, 10 µM on beta-glucuronidase is 97.9%. In series [2], the half-inhibitory concentration (IC50) stood at 0.0553 µM. Further, in series [3], the inhibition is greater than 80%.

With `Nc1n[nH]c2c1c(Nc1ccc(Cl)cc1)nc1ccccc12`, the Activity in the series on Escherichia coli [1] was 4.57%; in the series with Escherichia coli [4], “Toxic”. Besides, the activity at 1 h, 10 µM on beta-glucuronidase is 98.8%. Also, in series [2], the half-inhibitory concentration (IC50) is 0.0348 µM. Besides, in series [3], the inhibition was greater than 80%.

Consider `Cc1ccc(Nc2nc3ccc(Cl)cc3c3[nH]nc(N)c23)cc1`, for which the Activity with Escherichia coli [1] was 6.13%; in the series on Escherichia coli [4], “Toxic”. For the same compound, at beta-glucuronidase, the activity at 1 h, 10 µM was 91.5%. For the same compound, the concentration for half-maximal inhibition (IC50) in series [2] amounted to 0.0144 µM. The compound further had an inhibition in [3] greater than 80%.
